Measured values: ChEMBL document CHEMBL1124108, “Antihypertensive thiadiazoles. 2. Vasodilator activity of some 2-aryl-5-guanidino-1,3,4-thiadiazoles” (1988)

What follows are compounds tested on Rattus norvegicus (assay: Maximum percentage reduction in mean arterial blood pressure in metacorticoid (DOCA) hypertensive rats at a standard oral dose of 100 mg/kg).
Assay type: functional
In short: (§1)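 Rats were DOCA hypertensive. For oral dosing, food was withdrawn 18 h before; rats dosed ip were not starved. The vehicle was isotonic saline. Pressure was recorded by transducer under minimal restraint: twice before dosing, then at 1, 2, 3, 5 and 22 h. MABP was taken as diastolic + one-third pulse pressure. The value is the maximum % fall from the mean of the two pretreatment readings, n = 3-5.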

Compound | Reduction [%]
Cl.N=C(N)Nc1nnc(-c2ccccc2F)s1 | 31
Cc1ccccc1-c1nnc(N/C(N)=N\C(C)C)s1.Cl | 23
Cl.N=C(N)Nc1nnc(-c2cccc(F)c2)s1 | 20
Cl.N=C(N)Nc1nnc(-c2ccccc2Cl)s1 | 30
Cl.N=C(N)Nc1nnc(-c2cccc(Cl)c2)s1 | 12
Cl.Ic1ccccc1-c1nnc(NC2=NCCN2)s1 | 33
Cc1ccccc1-c1nnc(Nc2ncc[nH]2)s1.Cl | 40
CC(=O)NCC/N=C(/N)Nc1nnc(-c2ccccc2C)s1 | 21
Cl.N=C(N)Nc1nnc(-c2ccccc2C(F)(F)F)s1 | 26
C=CCNC(=N)Nc1nnc(-c2ccccc2C)s1.Cl | 28
CSCC/N=C(/N)Nc1nnc(-c2ccccc2C)s1.Cl | 18
Cc1ccccc1-c1nnc(NC(=N)NCCc2ccccc2)s1.Cl | 29
Cl.N=C(N)Nc1nnc(-c2ccccc2)s1 | 30
Cl.N=C(N)Nc1nnc(-c2cccc(C(F)(F)F)c2)s1 | 14
Cc1ccccc1-c1nnc(NC2=NCCCN2)s1.Cl | 13
Cc1ccc(-c2nnc(NC3=NCCN3)s2)c(C)c1.Cl | 24
Cc1ccccc1-c1nnc(NC2=NC(C)(C)CN2)s1.Cl | 15
Cl.N=C(N)Nc1nnc(-c2ccc(F)cc2)s1 | 20
Cc1ccccc1-c1nnc(N/C(N)=N\CCCN(C)C)s1.Cl | 20
Cc1ccccc1-c1nnc(NC(=N)NC(C)(C)C)s1.Cl | 18
CO/N=C(/N)Nc1nnc(-c2ccccc2C)s1.Cl | 29
Cl.N=C(N)Nc1nnc(-c2ccc(C(F)(F)F)cc2)s1 | 18
Cc1ccccc1-c1nnc(NC(=N)NCCN)s1.Cl | 32

These compounds were tested on Rattus norvegicus (assay: Maximum percentage reduction in mean blood pressure in metacorticoid (DOCA) hypertensive rats at a standard oral dose of 100 mg/kg; IA = Inactive;Maximum percentage fall in MABP <10%).
Assay type: functional, organism-based
Set-up: dose 100 mg/kg
In short: as §1

Compound | Reduction
COc1cccc(-c2nnc(N=C(N)N)s2)c1 | Not significant
Cc1ccccc1-c1nnc(NC(=N)Nc2ccccc2)s1 | Not significant
Cc1ccccc1-c1nnc(N=C2N(C)CCN2C)s1 | Not significant
CCCC/N=C(\NCCCN(C)C)Nc1nnc(-c2ccccc2C)s1 | Not significant
N=C(N)Nc1nnc(-c2ccccc2O)s1 | Not significant
Cc1cccc(C)c1-c1nnc(N=C(N)N)s1 | Not significant
Cc1ccc(-c2nnc(N=C(N)N)s2)c(C)c1 | Not significant
Cc1ccccc1-c1nnc(NC(=N)NC2CCC2)s1 | Not significant
N=C(N)Nc1nnc(-c2ccccc2-c2ccccc2)s1 | Not significant
Cc1ccccc1-c1nnc(NC2=NCCN2C)s1 | Not significant
Cc1ccccc1-c1nnc(NC(=N)N2CCCC2)s1 | Not significant
N=C(N)Nc1nnc(C2CCCCC2)s1 | Not significant
Cc1ccc(-c2nnc(N=C(N)N)s2)cc1 | Not significant
N=C(N)Nc1nnc(-c2ccc([N+](=O)[O-])cc2)s1 | Not significant
Cc1ccc(C)c(-c2nnc(N=C(N)N)s2)c1 | Not significant
Cc1ccccc1-c1nnc(N(C)C2=NCCN2)s1 | Not significant

What follows are compounds tested on Rattus norvegicus (assay: Maximum percentage reduction in mean blood pressure in metacorticoid (DOCA) hypertensive rats at a standard oral dose of 50 mg/kg).
Assay type: functional
In short: as §1

Compound | Reduction [%]
Cl.N=C(N)Nc1nnc(-c2ccccc2I)s1 | 28
Cc1ccccc1-c1nnc(NN)s1 | 48

The compounds below were run on Rattus norvegicus (assay: Maximum percentage reduction in mean blood pressure in metacorticoid (DOCA) hypertensive rats at a standard oral dose of 100 mg/kg).
Assay type: functional
In short: as §1

Compound | Reduction [%]
Cl.N=C(N)Nc1nnc(-c2ccccc2N)s1 | 14
CCCC/N=C(/NC)Nc1nnc(-c2ccccc2C)s1.Cl | 28
Cc1ccccc1-c1nnc(NC(=N)NC2CCCC2)s1.Cl | 20
Cc1ccccc1-c1nnc(NC(=N)N2CCOCC2)s1.Cl | 16
Cl.N=C(N)Nc1nnc(-c2ccccc2[N+](=O)[O-])s1 | 17
Cl.N=C(N)Nc1nnc(-c2ccccc2I)s1 | 41
CCc1ccccc1-c1nnc(N=C(N)N)s1 | 12
COc1cc(C)c(-c2nnc(N=C(N)N)s2)cc1OC.Cl | 24
COCCC/N=C(/N)Nc1nnc(-c2ccccc2C)s1.Cl | 33
Cc1ccccc1-c1nnc(NC(=N)N(C)CC(C)O)s1.Cl (configuration not stated) | 21
Cc1ccsc1-c1nnc(N=C(N)N)s1.Cl | 14
CCC/N=C(/N)Nc1nnc(-c2ccccc2C)s1.Cl | 32
COc1cccc(OC)c1-c1nnc(N=C(N)N)s1 | 16
Cl.N=C(N)Nc1nnc(-c2cccs2)s1 | 32
CCOCC/N=C(/N)Nc1nnc(-c2ccccc2C)s1.Cl | 34
CCC[S+]([O-])c1ccccc1-c1nnc(N=C(N)N)s1.Cl (configuration not stated) | 13
Cl.N=C(N)Nc1nnc(-c2ccco2)s1 | 24
Cc1ccc(F)cc1-c1nnc(N=C(N)N)s1.Cl | 21
Cc1cc(C)cc(-c2nnc(N=C(N)N)s2)c1.Cl | 18
Cc1cc(F)ccc1-c1nnc(N=C(N)N)s1.Cl | 34
Cl.N=C(N)Nc1nnc(-c2ccc(Cl)c(Cl)c2)s1 | 15
Cc1cccc(-c2nnc(N=C(N)N)s2)c1.Cl | 19
C/N=C(/NC)Nc1nnc(-c2ccccc2C)s1.Cl | 27

Compound | Reduction [%]
COCC/N=C(/N)Nc1nnc(-c2ccccc2I)s1.Cl | 33
Cc1ccccc1-c1nnc(NC(=N)NCc2ccccc2)s1.Cl | 12
CCCOc1ccccc1-c1nnc(N=C(N)N)s1.Cl | 12
Cc1ccccc1-c1nnc(NC(=N)NCCO)s1.Cl | 35
CC(C)(C)c1ccccc1-c1nnc(N=C(N)N)s1 | 22
Cc1ccccc1-c1nnc(NC(=N)N2CCN(C)CC2)s1.Cl | 18
Cc1ccc(-c2nnc(N=C(N)N)s2)cc1C.Cl | 33
COc1ccc(-c2nnc(N=C(N)N)s2)cc1OC.Cl | 21
CSc1ccccc1-c1nnc(N=C(N)N)s1.Cl | 13
COc1ccccc1-c1nnc(N=C(N)N)s1.Cl | 26
Cc1ccccc1-c1nnc(NC(=N)NCCCO)s1.Cl | 24
Cl.N=C(N)Nc1nnc(-c2cccc3ccccc23)s1 | 20
Cl.N=C(N)Nc1nnc(-c2ccccn2)s1 | 19
C[S+]([O-])c1ccccc1-c1nnc(N=C(N)N)s1.Cl (configuration not stated) | 15
C/N=C(/N)Nc1nnc(-c2ccccc2C)s1 | 31
Cc1cccc(-c2nnc(N=C(N)N)s2)c1C.Cl | 14
COCC/N=C(/N)Nc1nnc(-c2ccc(F)cc2C)s1.Cl | 33
COCC/N=C(/N)Nc1nnc(-c2ccc(C)cc2C)s1.Cl | 31
COCC/N=C(/N)Nc1nnc(-c2ccc(OC)c(OC)c2)s1.Cl | 20
Cc1ccccc1-c1nnc(NC(=N)N(C)C)s1.Cl | 18
CCCCC/N=C(/N)Nc1nnc(-c2ccccc2C)s1.Cl | 23
Cc1ccccc1-c1nnc(NC(=N)NCC2CCCO2)s1.Cl (configuration not stated) | 17

What follows are compounds tested on Rattus norvegicus (assay: Summation of percentage reductions, compared to pretreatment controls, in MABP of DOCA hypertensive rats at 1,2,3,5,8 hr after the 50 mg/kg oral dose.).
Assay type: functional
In short: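 DOCA hypertensive rats (n = 5) were dosed orally. MABP (diastolic + one-third pulse pressure) was read before dosing and at 1, 2, 3, 5 and 8 h. The value is the sum of the % reductions from pretreatment control over these five time points.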

Compound | Summation MABP
Cc1ccccc1-c1nnc(NN)s1 | 206
